Measured values taken from ChEMBL document CHEMBL1158358, “Synthesis, antimicrobial and cytotoxic activities of some 5-arylidene-4-thioxo-thiazolidine-2-ones” (Eur J Med Chem, 2009).
Values after ≈ are worked out from the molar mass of the structure shown.

Assays:
Assay type in all cases: functional
Enterococcus faecalis [1] = assay: Antimicrobial activity against Enterococcus faecalis UFPEDA 138 at 300 ug/disk after 24 hrs by disk diffusion method; conditions: UFPEDA 138, 24 h, read-out: IZ
Procedure, shortened: (§1)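 Preliminary screen by disk diffusion. Paper disks (6 mm) holding 300 µg of compound were placed on agar plates inoculated with a standardized microbial suspension. DMSO-only disks served as negative controls. A mean inhibition zone below 7 mm was scored as no sensitivity. Values are means, n = 3.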

Staphylococcus aureus [2] = assay: Antimicrobial activity against multidrug-resistant Staphylococcus aureus H.C. 20905 isolate after 20 hrs by twofold serial dilution technique; conditions: H.C. 20905, 20 h
Procedure, shortened: (§2)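 Twofold serial dilution MIC in agar plates against Gram-positive strains and multidrug-resistant clinical isolates. Inoculum applied was 10⁵ CFU/plate. Plates with culture medium plus DMSO served as negative control. MIC was read after incubation at 35 °C for 20 h.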

Staphylococcus [3] = assay: Antimicrobial activity against coagulase-negative Staphylococcus H.A.M. 338 isolate after 20 hrs by twofold serial dilution technique; conditions: H.A.M. 338, 20 h
Procedure, shortened: (§3)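 MIC was determined by twofold serial dilution. Bacteria were tested in plates at 10⁵ CFU/plate and read after 20 h. C. albicans was tested in tubes at 10³ CFU/tube and read after 48 h. All incubations were at 35 °C. Medium plus DMSO served as the negative control.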

Candida albicans [4] = assay: Antimicrobial activity against Candida albicans UFPEDA 1007 at 300 ug/disk after 48 hrs by disk diffusion method; conditions: UFPEDA 1007, 48 h, read-out: IZ; procedure, shortened: as §1
NCI-H292 [5] = assay: Cytotoxicity against human NCI-H292 cells at 1.25 ug/mL after 72 hrs by MTT assay; conditions: NCI-H292, 72 h, read-out: GI
Procedure, shortened: (§4)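 MTT antiproliferative assay. Cells were diluted to 10⁵ cells/mL in 96-well plates and preincubated for 24 h at 37 °C in humid 5% CO₂. Compounds or vincristine (reference) were then added. Formazan was dissolved and OD read at 540 nm, compared with medium-only control cells. Run in triplicate.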

Enterococcus faecalis [6] = assay: Antimicrobial activity against multidrug-resistant Enterococcus faecalis H.C. 21944 isolate after 20 hrs by twofold serial dilution technique; conditions: H.C. 21944, 20 h; procedure, shortened: as §2
Bacillus subtilis [7] = assay: Antimicrobial activity against Bacillus subtilis UFPEDA 16 after 20 hrs by twofold serial dilution technique; conditions: UFPEDA 16, 20 h; procedure, shortened: as §3
HEp-2 [8] = assay: Cytotoxicity against human Hep2 cells at 1.25 ug/mL after 72 hrs by MTT assay; conditions: HEp-2, 72 h, read-out: GI; procedure, shortened: as §4
Staphylococcus aureus [9] = assay: Antimicrobial activity against multidrug-resistant Staphylococcus aureus H.C. 21036 isolate after 20 hrs by twofold serial dilution technique; conditions: H.C. 21036, 20 h; procedure, shortened: as §2
NCI-H292 [10] = assay: Cytotoxicity against human NCI-H292 cells at 2.5 ug/mL after 72 hrs by MTT assay; conditions: NCI-H292, 72 h, read-out: GI; procedure, shortened: as §4
Candida albicans [11] = assay: Antimicrobial activity against Candida albicans UFPEDA 1007 after 48 hrs by twofold serial dilution technique; conditions: UFPEDA 1007, 48 h; procedure, shortened: as §3
NCI-H292 [12] = assay: Cytotoxicity against human NCI-H292 cells at 10 ug/mL after 72 hrs by MTT assay; conditions: NCI-H292, 72 h, read-out: GI; procedure, shortened: as §4
Staphylococcus aureus [13] = assay: Antimicrobial activity against multidrug-resistant Staphylococcus aureus H.C. 20489 isolate after 20 hrs by twofold serial dilution technique; conditions: H.C. 20489, 20 h; procedure, shortened: as §2
Escherichia coli [14] = assay: Antimicrobial activity against Escherichia coli UFPEDA 224 at 300 ug/disk after 24 hrs by disk diffusion method; conditions: UFPEDA 224, 24 h, read-out: IZ; procedure, shortened: as §1
Enterococcus faecalis [15] = assay: Antimicrobial activity against multidrug-resistant Enterococcus faecalis H.C. 24708 isolate after 20 hrs by twofold serial dilution technique; conditions: H.C. 24708, 20 h; procedure, shortened: as §2
Bacillus subtilis [16] = assay: Antimicrobial activity against Bacillus subtilis UFPEDA 16 at 300 ug/disk after 24 hrs by disk diffusion method; conditions: UFPEDA 16, 24 h, read-out: IZ; procedure, shortened: as §1
Pseudomonas aeruginosa = assay: Antimicrobial activity against Pseudomonas aeruginosa UFPEDA 39 at 300 ug/disk after 24 hrs by disk diffusion method; conditions: UFPEDA 39, 24 h, read-out: IZ; procedure, shortened: as §1
Enterococcus faecalis [17] = assay: Antimicrobial activity against multidrug-resistant Enterococcus faecalis H.C. 21752 isolate after 20 hrs by twofold serial dilution technique; conditions: H.C. 21752, 20 h; procedure, shortened: as §2
[18] = system: Mycolicibacterium smegmatis; assay: Antimicrobial activity against Mycobacterium smegmatis UFPEDA 71 after 20 hrs by twofold serial dilution technique; conditions: UFPEDA 71, 20 h; procedure, shortened: as §3
HEp-2 [19] = assay: Cytotoxicity against human Hep2 cells at 10 ug/mL after 72 hrs by MTT assay; conditions: HEp-2, 72 h, read-out: GI; procedure, shortened: as §4
[20] = system: Mycolicibacterium smegmatis; assay: Antimicrobial activity against Mycobacterium smegmatis UFPEDA 71 at 300 ug/disk after 24 hrs by disk diffusion method; conditions: UFPEDA 71, 24 h, read-out: IZ; procedure, shortened: as §1
HEp-2 [21] = assay: Cytotoxicity against human Hep2 cells at 5 ug/mL after 72 hrs by MTT assay; conditions: HEp-2, 72 h, read-out: GI; procedure, shortened: as §4
Enterococcus faecalis [22] = assay: Antimicrobial activity against Enterococcus faecalis UFPEDA 138 after 20 hrs by twofold serial dilution technique; conditions: UFPEDA 138, 20 h; procedure, shortened: as §3
Enterococcus faecalis [23] = assay: Antimicrobial activity against multidrug-resistant Enterococcus faecalis H.C. 24962 isolate after 20 hrs by twofold serial dilution technique; conditions: H.C. 24962, 20 h; procedure, shortened: as §2
Staphylococcus aureus [24] = assay: Antimicrobial activity against multidrug-resistant Staphylococcus aureus H.C. 20981 isolate after 20 hrs by twofold serial dilution technique; conditions: H.C. 20981, 20 h; procedure, shortened: as §2
Micrococcus luteus [25] = assay: Antimicrobial activity against Micrococcus luteus UFPEDA 06 at 300 ug/disk after 24 hrs by disk diffusion method; conditions: UFPEDA 06, 24 h, read-out: IZ; procedure, shortened: as §1
Serratia marcescens = assay: Antimicrobial activity against Serratia marcescens UFPEDA 398 at 300 ug/disk after 24 hrs by disk diffusion method; conditions: UFPEDA 398, 24 h, read-out: IZ; procedure, shortened: as §1
NCI-H292 [26] = assay: Cytotoxicity against human NCI-H292 cells at 5 ug/mL after 72 hrs by MTT assay; conditions: NCI-H292, 72 h, read-out: GI; procedure, shortened: as §4
Staphylococcus aureus [27] = assay: Antimicrobial activity against Staphylococcus aureus UFPEDA 01 after 20 hrs by twofold serial dilution technique; conditions: UFPEDA 01, 20 h; procedure, shortened: as §2
Micrococcus luteus [28] = assay: Antimicrobial activity against Micrococcus luteus UFPEDA 06 after 20 hrs by twofold serial dilution technique; conditions: UFPEDA 06, 20 h; procedure, shortened: as §3
Staphylococcus aureus [29] = assay: Antimicrobial activity against multidrug-resistant Staphylococcus aureus H.C. 21141 isolate after 20 hrs by twofold serial dilution technique; conditions: H.C. 21141, 20 h; procedure, shortened: as §2
Staphylococcus aureus [30] = assay: Antimicrobial activity against Staphylococcus aureus UFPEDA 01 at 300 ug/disk after 24 hrs by disk diffusion method; conditions: UFPEDA 01, 24 h, read-out: IZ; procedure, shortened: as §1
Staphylococcus [31] = assay: Antimicrobial activity against coagulase-negative Staphylococcus H.A.M. 278 isolate after 20 hrs by twofold serial dilution technique; conditions: H.A.M. 278, 20 h; procedure, shortened: as §3
Staphylococcus aureus [32] = assay: Antimicrobial activity against multidrug-resistant Staphylococcus aureus H.C. 20794 isolate after 20 hrs by twofold serial dilution technique; conditions: H.C. 20794, 20 h; procedure, shortened: as §2
HEp-2 [33] = assay: Cytotoxicity against human Hep2 cells at 2.5 ug/mL after 72 hrs by MTT assay; conditions: HEp-2, 72 h, read-out: GI; procedure, shortened: as §4
Enterococcus faecalis [34] = assay: Antimicrobial activity against Enterococcus faecalis UFPEDA 138 at 10 ug/disk after 24 hrs by disk diffusion method; conditions: UFPEDA 138, 24 h, read-out: IZ
Staphylococcus aureus [35] = assay: Antimicrobial activity against Staphylococcus aureus UFPEDA 01 at 10 ug/disk after 24 hrs by disk diffusion method; conditions: UFPEDA 01, 24 h, read-out: IZ
Escherichia coli [36] = assay: Antimicrobial activity against Escherichia coli UFPEDA 224 at 10 ug/disk after 24 hrs by disk diffusion method; conditions: UFPEDA 224, 24 h, read-out: IZ
Procedure, shortened: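 Preliminary screen: 6 mm paper disks bearing the agent placed on agar plates inoculated with a standardized microbial suspension. Negative control was DMSO-only disks. Inhibition zones are means of n = 3; no zone or a mean zone below 7 mm was scored as no sensitivity.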

Bacillus subtilis [37] = assay: Antimicrobial activity against Bacillus subtilis UFPEDA 16 at 10 ug/disk after 24 hrs by disk diffusion method; conditions: UFPEDA 16, 24 h, read-out: IZ
Micrococcus luteus [38] = assay: Antimicrobial activity against Micrococcus luteus UFPEDA 06 at 10 ug/disk after 24 hrs by disk diffusion method; conditions: UFPEDA 06, 24 h, read-out: IZ

Structure (SMILES) | MIC (Staphylococcus aureus [2]) [µg/mL] | MIC (Staphylococcus [3]) [µg/mL] | MIC (Enterococcus faecalis [6]) [µg/mL] | MIC (Bacillus subtilis [7]) [µg/mL] | MIC (Staphylococcus aureus [9]) [µg/mL] | MIC (Staphylococcus aureus [13]) [µg/mL] | MIC (Enterococcus faecalis [15]) [µg/mL] | MIC (Enterococcus faecalis [17]) [µg/mL] | MIC [18] [µg/mL] | MIC (Enterococcus faecalis [22]) [µg/mL] | MIC (Enterococcus faecalis [23]) [µg/mL] | MIC (Staphylococcus aureus [24]) [µg/mL] | MIC (Staphylococcus aureus [27]) [µg/mL] | MIC (Micrococcus luteus [28]) [µg/mL] | MIC (Staphylococcus aureus [29]) [µg/mL] | MIC (Staphylococcus [31]) [µg/mL] | MIC (Staphylococcus aureus [32]) [µg/mL] | also measured
O=C1NC(=S)/C(=C/c2cc(Cl)cc(Cl)c2Cl)S1 | 2 (≈ 6.16 µM) | 2 (≈ 6.16 µM) | 4 (≈ 12.3 µM) | 2 (≈ 6.16 µM) | 2 (≈ 6.16 µM) | 2 (≈ 6.16 µM) | 4 (≈ 12.3 µM) | 4 (≈ 12.3 µM) | 32 (≈ 98.6 µM) | 2 (≈ 6.16 µM) | 4 (≈ 12.3 µM) | 2 (≈ 6.16 µM) | 4 (≈ 12.3 µM) | 4 (≈ 12.3 µM) | 2 (≈ 6.16 µM) | 2 (≈ 6.16 µM) | 2 (≈ 6.16 µM) | zone of inhibition at 300 µg/disc (Enterococcus faecalis [1]): 19 mm; zone of inhibition at 300 µg/disc (Candida albicans [4]): < 7 mm; inhibition of growth at 1.25 µg/mL (NCI-H292 [5]): 14.2%; inhibition of growth at 1.25 µg/mL (HEp-2 [8]): 12.6%; inhibition of growth at 2.5 µg/mL (NCI-H292 [10]): 33%; MIC (Candida albicans [11]): 64 µg/mL (≈ 197 µM); inhibition of growth at 10 µg/mL (NCI-H292 [12]): 40.5%; zone of inhibition at 300 µg/disc (Escherichia coli [14]): < 7 mm; zone of inhibition at 300 µg/disc (Bacillus subtilis [16]): < 7 mm; zone of inhibition at 300 µg/disc (Pseudomonas aeruginosa): < 7 mm; inhibition of growth at 10 µg/mL (HEp-2 [19]): 23.5%; zone of inhibition at 300 µg/disc [20]: < 7 mm; inhibition of growth at 5 µg/mL (HEp-2 [21]): 22.8%; zone of inhibition at 300 µg/disc (Micrococcus luteus [25]): 21 mm; zone of inhibition at 300 µg/disc (Serratia marcescens): < 7 mm; inhibition of growth at 5 µg/mL (NCI-H292 [26]): 39.7%; zone of inhibition at 300 µg/disc (Staphylococcus aureus [30]): 16 mm; inhibition of growth at 2.5 µg/mL (HEp-2 [33]): 21.8%
CC1(C)S[C@@H]2[C@H](NC(=O)[C@H](N)c3ccccc3)C(=O)N2[C@H]1C(=O)O [AMPICILLIN] | 64 (≈ 183 µM) | ≤ 1 | ≤ 1 | 2 (≈ 5.72 µM) | 32 (≈ 91.6 µM) | ≤ 1 | 2 (≈ 5.72 µM) | 2 (≈ 5.72 µM) | 64 (≈ 183 µM) | 2 (≈ 5.72 µM) | 2 (≈ 5.72 µM) | 2 (≈ 5.72 µM) | 2 (≈ 5.72 µM) | 2 (≈ 5.72 µM) | ≤ 1 | ≤ 1 | 2 (≈ 5.72 µM) | zone of inhibition at 10 µg/disc (Enterococcus faecalis [34]): 24 mm; zone of inhibition at 10 µg/disc (Staphylococcus aureus [35]): 38 mm; zone of inhibition at 10 µg/disc (Escherichia coli [36]): 20 mm; zone of inhibition at 10 µg/disc (Bacillus subtilis [37]): 28 mm; zone of inhibition at 10 µg/disc (Micrococcus luteus [38]): 45 mm
